Reference: ChEMBL document CHEMBL4346667 (Eur J Med Chem, 2019)
Active and inactive are the calls of the source. The rule behind the calls is not given here.

test system: L02; test: Antiproliferative activity against human HL7702 cells assessed as reduction in cell viability after 48 hrs by MTT assay; assay type: functional, cell-based; conditions: L02, 48 h
Summary of the method: (§1)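 Cells grown at 37 °C, 5% CO2; HeLa, HepG2, H8, HL7702 in RPMI 1640 + 10% fetal calf serum, others in high-glucose DMEM + 10% fetal calf serum. Log-phase cells seeded at 4000-12000/well by doubling time. Attached cells were given 10-fold dilutions, 100 µM to 10 nM (DMSO 0.1% v/v), for 48 h. MTT (2 mg/mL) 4 h, formazan in DMSO, A492. IC50 from triplicate means.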

SMILES | IC50
COc1cc([C@@H]2c3cc4c(cc3[C@@H](Nc3cccc5ncccc35)[C@H]3COC(=O)[C@H]23)OCO4)cc(OC)c1OC | 89.8 µM
COC(=O)Nc1nc2cc(C(=O)c3cccs3)ccc2[nH]1 [NOCODAZOLE] | 13.5 µM
COc1cc([C@@H]2c3cc4c(cc3[C@@H](Nc3ccc5[nH]ncc5c3)[C@H]3COC(=O)[C@H]23)OCO4)cc(OC)c1OC | 50.6 µM

test system: HepG2; test: Antiproliferative activity against human HepG2 cells assessed as reduction in cell viability after 48 hrs by MTT assay; assay type: functional, cell-based; conditions: HepG2, 48 h; summary of the method: as §1

SMILES | IC50
COc1cc([C@@H]2c3cc4c(cc3[C@@H](Nc3cccc5ncccc35)[C@H]3COC(=O)[C@H]23)OCO4)cc(OC)c1OC | > 100 µM
COC(=O)Nc1nc2cc(C(=O)c3cccs3)ccc2[nH]1 [NOCODAZOLE] | 0.4 µM
COc1cc([C@@H]2c3cc4c(cc3[C@@H](Nc3ccc5[nH]ncc5c3)[C@H]3COC(=O)[C@H]23)OCO4)cc(OC)c1OC | 0.3 µM

target: T1, Tubulin (Sus scrofa) (UniProt P02554+P02550); test: Inhibition of porcine tubulin assembly assessed as tubulin growth inhibition incubated for 30 min by fluorometric analysis; assay type: protein assay; conditions: not given
Summary of the method: (§2)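 This was a centrifugation assay of tubulin assembly. Tubulin was held at 4 °C with 0.9 mM GTP and 6 mM MgCl2, and aggregates were removed at 90000 g for 10 min at 4 °C. Ligands at 0.05–2 µM (1% DMSO) were incubated for 30 min at 37 °C. Supernatants and pellets were diluted 1:5, and tubulin was read fluorometrically (ex 280, em 323) against standards. The 50% inhibitory concentration came from inhibition curves, as the mean of three experiments.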

T1 sequence (P02550 whole entry, looked up): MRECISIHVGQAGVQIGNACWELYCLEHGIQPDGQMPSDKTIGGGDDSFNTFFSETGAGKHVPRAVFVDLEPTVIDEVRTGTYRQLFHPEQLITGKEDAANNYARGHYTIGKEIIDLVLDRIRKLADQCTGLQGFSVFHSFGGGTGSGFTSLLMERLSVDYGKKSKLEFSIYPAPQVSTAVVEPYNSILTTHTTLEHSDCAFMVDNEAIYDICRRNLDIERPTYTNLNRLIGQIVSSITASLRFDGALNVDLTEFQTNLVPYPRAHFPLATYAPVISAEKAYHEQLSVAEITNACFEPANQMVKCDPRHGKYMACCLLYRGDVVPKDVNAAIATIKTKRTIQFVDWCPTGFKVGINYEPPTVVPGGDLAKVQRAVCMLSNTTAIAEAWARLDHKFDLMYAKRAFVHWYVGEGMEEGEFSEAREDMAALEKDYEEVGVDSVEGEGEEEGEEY
T1 sequence (P02554 whole entry, looked up): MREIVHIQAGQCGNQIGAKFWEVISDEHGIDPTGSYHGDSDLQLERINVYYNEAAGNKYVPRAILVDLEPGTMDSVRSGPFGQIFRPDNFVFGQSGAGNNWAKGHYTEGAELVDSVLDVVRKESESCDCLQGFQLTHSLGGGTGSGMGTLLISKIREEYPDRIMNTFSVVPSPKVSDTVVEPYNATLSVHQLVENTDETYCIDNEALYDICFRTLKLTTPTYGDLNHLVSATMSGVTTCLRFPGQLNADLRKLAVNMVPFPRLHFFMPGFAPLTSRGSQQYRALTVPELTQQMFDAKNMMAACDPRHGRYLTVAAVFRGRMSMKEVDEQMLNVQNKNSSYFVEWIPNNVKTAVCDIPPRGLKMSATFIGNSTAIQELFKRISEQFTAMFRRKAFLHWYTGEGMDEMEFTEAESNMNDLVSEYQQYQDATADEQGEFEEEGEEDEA

SMILES | GI50
COc1cc([C@@H]2c3cc4c(cc3[C@@H](Nc3ccc5[nH]ncc5c3)[C@H]3COC(=O)[C@H]23)OCO4)cc(OC)c1OC | < 0.1 µM

test system: HeLa; test: Antiproliferative activity against human HeLa cells assessed as reduction in cell viability after 48 hrs by MTT assay; assay type: functional, cell-based; conditions: not given; summary of the method: as §1

SMILES | IC50
COc1cc([C@@H]2c3cc4c(cc3[C@@H](Nc3cccc5ncccc35)[C@H]3COC(=O)[C@H]23)OCO4)cc(OC)c1OC | > 100 µM
COC(=O)Nc1nc2cc(C(=O)c3cccs3)ccc2[nH]1 [NOCODAZOLE] | 0.3 µM
COc1cc([C@@H]2c3cc4c(cc3[C@@H](Nc3ccc5[nH]ncc5c3)[C@H]3COC(=O)[C@H]23)OCO4)cc(OC)c1OC | 0.2 µM

test system: not listed separately; test: Antiproliferative activity against human H8 cells assessed as reduction in cell viability after 48 hrs by MTT assay; assay type: functional, cell-based; conditions: not given; summary of the method: as §1

SMILES | IC50
COc1cc([C@@H]2c3cc4c(cc3[C@@H](Nc3cccc5ncccc35)[C@H]3COC(=O)[C@H]23)OCO4)cc(OC)c1OC | 94.2 µM
COC(=O)Nc1nc2cc(C(=O)c3cccs3)ccc2[nH]1 [NOCODAZOLE] | 18 µM
COc1cc([C@@H]2c3cc4c(cc3[C@@H](Nc3ccc5[nH]ncc5c3)[C@H]3COC(=O)[C@H]23)OCO4)cc(OC)c1OC | 98.4 µM

test system: A549; test: Antiproliferative activity against human A549 cells assessed as reduction in cell viability after 48 hrs by MTT assay; assay type: functional, cell-based; conditions: A549, 48 h; summary of the method: as §1

SMILES | IC50
COc1cc([C@@H]2c3cc4c(cc3[C@@H](Nc3cccc5ncccc35)[C@H]3COC(=O)[C@H]23)OCO4)cc(OC)c1OC | > 100 µM
COC(=O)Nc1nc2cc(C(=O)c3cccs3)ccc2[nH]1 [NOCODAZOLE] | 0.2 µM
COc1cc([C@@H]2c3cc4c(cc3[C@@H](Nc3ccc5[nH]ncc5c3)[C@H]3COC(=O)[C@H]23)OCO4)cc(OC)c1OC | 0.2 µM

test system: MRC5; test: Antiproliferative activity against human MRC5 cells assessed as reduction in cell viability after 48 hrs by MTT assay; assay type: functional, cell-based; conditions: MRC5, 48 h; summary of the method: as §1

SMILES | IC50
COc1cc([C@@H]2c3cc4c(cc3[C@@H](Nc3cccc5ncccc35)[C@H]3COC(=O)[C@H]23)OCO4)cc(OC)c1OC | 70.8 µM
COC(=O)Nc1nc2cc(C(=O)c3cccs3)ccc2[nH]1 [NOCODAZOLE] | 15.3 µM
COc1cc([C@@H]2c3cc4c(cc3[C@@H](Nc3ccc5[nH]ncc5c3)[C@H]3COC(=O)[C@H]23)OCO4)cc(OC)c1OC | 60.8 µM

test system: MCF7; test: Antiproliferative activity against human MCF7 cells assessed as reduction in cell viability after 48 hrs by MTT assay; assay type: functional, cell-based; conditions: MCF7, 48 h; summary of the method: as §1

SMILES | IC50
COc1cc([C@@H]2c3cc4c(cc3[C@@H](Nc3cccc5ncccc35)[C@H]3COC(=O)[C@H]23)OCO4)cc(OC)c1OC | > 100 µM
COC(=O)Nc1nc2cc(C(=O)c3cccs3)ccc2[nH]1 [NOCODAZOLE] | 0.2 µM
COc1cc([C@@H]2c3cc4c(cc3[C@@H](Nc3ccc5[nH]ncc5c3)[C@H]3COC(=O)[C@H]23)OCO4)cc(OC)c1OC | 0.2 µM

test system: HMEC; test: Antiproliferative activity against human HMEC cells assessed as reduction in cell viability after 48 hrs by MTT assay; assay type: functional, cell-based; conditions: not given; summary of the method: as §1

SMILES | IC50
COc1cc([C@@H]2c3cc4c(cc3[C@@H](Nc3cccc5ncccc35)[C@H]3COC(=O)[C@H]23)OCO4)cc(OC)c1OC | 79.8 µM
COC(=O)Nc1nc2cc(C(=O)c3cccs3)ccc2[nH]1 [NOCODAZOLE] | 11.5 µM
COc1cc([C@@H]2c3cc4c(cc3[C@@H](Nc3ccc5[nH]ncc5c3)[C@H]3COC(=O)[C@H]23)OCO4)cc(OC)c1OC | 81.8 µM

test system: MCF7; test: Cell cycle arrest in human MCF7 cells assessed as accumulation of cells at G2/M phase at >=250 nM after 24 hrs by propidium iodide double staining based flow cytometric analysis (reference value: 80%); assay type: functional; conditions: not given
Summary of the method: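 Log-phase cells seeded in 6-well plates and, once adhered, treated at 10-1000 nM; incubated in cycles of 6 h on/6 h off up to 48 h. Washed in cold PBS, fixed in 70% ethanol at -20 °C for at least 2 days. Stained with PI (50 µg/mL) 30 min on ice in the dark. 10,000 events on FL2-A vs FL2-W; G1/S/G2/M from DNA modelling. At least three repeats.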

SMILES | Activity
COc1cc([C@@H]2c3cc4c(cc3[C@@H](Nc3ccc5[nH]ncc5c3)[C@H]3COC(=O)[C@H]23)OCO4)cc(OC)c1OC | 45%

test system: MCF7; test: Induction of apoptosis in human MCF7 cells at 250 nM after 48 hrs by Annexin V-FITC/propidium iodide staining-based flow cytometric analysis relative to control (reference value: 11.6%); assay type: functional; conditions: not given
Summary of the method: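 MCF7 cells were seeded in 6-well plates and exposed after adhering to graded concentrations for 48 h, in cycles of 6 h on and 6 h off. They were then stained with annexin V (1 µg/mL) and PI (0.5 µg/mL) in Ca2+-enriched binding buffer for 15 min in the dark at room temperature. Flow cytometry recorded 10,000 events, FL1 versus FL2. Apoptosis was taken as early plus late stage, with at least 3 repeats.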

SMILES | Activity
COc1cc([C@@H]2c3cc4c(cc3[C@@H](Nc3ccc5[nH]ncc5c3)[C@H]3COC(=O)[C@H]23)OCO4)cc(OC)c1OC | 60%

target: Tubulin; test: Binding affinity to tubulin (unknown origin) assessed as dissociation constant by SPR analysis; assay type: protein-complex assay, Homo sapiens; conditions: not given
Summary of the method: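 Tubulin immobilised to about 800 mDeg. Injected at 60 µL/min for 300 s; PBS with 0.5% DMSO as running buffer. Measured at 25 °C, with dilution-corrected peak areas.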

SMILES | Kd
COc1cc([C@@H]2c3cc4c(cc3[C@@H](Nc3ccc5[nH]ncc5c3)[C@H]3COC(=O)[C@H]23)OCO4)cc(OC)c1OC | 9.1 µM

target: T2, Tubulin (Homo sapiens) (UniProt P68371+Q9H4B7+P0DPH7+P68366+Q13509+Q71U36+P04350+Q3ZCM7+P07437+P68363+Q9BQE3+Q6PEY2+Q13885+Q9BVA1+Q9BUF5); test: Ratio of Kd for PTOX to Kd for test compound for tubulin (unknown origin) by surface plasmon resonance analysis; assay type: protein-complex assay; conditions: not given
Summary of the method: (§3)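 SPR binding to immobilised tubulin (up to 800 mDeg) was measured at 25 °C. Compounds were diluted two-fold from 80 to 2.5 µM in PBS with 0.5% DMSO. They were injected at 60 µL/min for 300 s, with PBS containing 0.5% DMSO as running buffer. Kd values came from the titration data.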

SMILES | Ratio
COc1cc([C@@H]2c3cc4c(cc3[C@@H](Nc3ccc5[nH]ncc5c3)[C@H]3COC(=O)[C@H]23)OCO4)cc(OC)c1OC | 2.7

target: T2, Tubulin (Homo sapiens); test: Ratio of Kd for colchicine to Kd for test compound for tubulin (unknown origin) by surface plasmon resonance analysis; assay type: protein-complex assay; conditions: not given; summary of the method: as §3

SMILES | Ratio
COc1cc([C@@H]2c3cc4c(cc3[C@@H](Nc3ccc5[nH]ncc5c3)[C@H]3COC(=O)[C@H]23)OCO4)cc(OC)c1OC | 2.2

target: T1, Tubulin (Sus scrofa); test: Inhibition of porcine tubulin assembly assessed as tubulin growth inhibition at 2 uM incubated for 30 min by fluorometric analysis; assay type: protein assay; conditions: not given; summary of the method: as §2

SMILES | inhibition
COc1cc([C@@H]2c3cc4c(cc3[C@@H](Nc3ccc5[nH]ncc5c3)[C@H]3COC(=O)[C@H]23)OCO4)cc(OC)c1OC | 79%

target: T2, Tubulin (Homo sapiens); test: Inhibition of tubulin polymerization in human HeLa cells assessed as contracted and rounded cells with disordered abnormal spindles and chromosomal misalignment at 500 nM after 24 hrs by immunofluorescence based confocal microscopy; assay type: cell-based; conditions: not given
Summary of the method: (§4)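 HeLa cells on glass coverslips were treated for 24 h at 25, 250 or 500 nM. They were fixed in 4% paraformaldehyde for 1 h and permeabilised with 0.2% Triton X-100 for 20 min. Cells were imaged by fluorescence and confocal microscopy.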

SMILES | inhibition
COC(=O)Nc1nc2cc(C(=O)c3cccs3)ccc2[nH]1 [NOCODAZOLE] | Active

target: T2, Tubulin (Homo sapiens); test: Inhibition of tubulin polymerization in human HeLa cells assessed as cellular microtubule disorganization and H3 phosphorylation at 500 nM after 24 hrs by immunofluorescence based confocal microscopy; assay type: cell-based; conditions: not given
Summary of the method: as §4, with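 “min. Anti-α-tubulin (1:50 in 2% BSA) was applied for 1 h at RT, then Alexa Fluor 488 anti-rabbit IgG (1:500) for 1 h, then DAPI for 20 min.” for “min.”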

SMILES | inhibition
COc1cc([C@@H]2c3cc4c(cc3[C@@H](Nc3ccc5[nH]ncc5c3)[C@H]3COC(=O)[C@H]23)OCO4)cc(OC)c1OC | Active

target: not listed separately; test: Binding affinity to alpha/beta tubulin complex (unknown origin); design: species or system Homo sapiens; conditions: not given
Summary of the method: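 SPR assay: tubulin immobilized up to 800 mDeg (response units). Ligands were diluted two-fold from 80 µM to 2.5 µM in PBS with 0.5% (v/v) DMSO and injected at 60 µL/min for 300 s. Running buffer was PBS with 0.5% DMSO, at 25°C.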

SMILES | Ki
COc1cc([C@@H]2c3cc4c(cc3[C@@H](Nc3cccc5ncccc35)[C@H]3COC(=O)[C@H]23)OCO4)cc(OC)c1OC | 0.06 µM
COc1cc([C@@H]2c3cc4c(cc3[C@@H](Nc3ccc5[nH]ncc5c3)[C@H]3COC(=O)[C@H]23)OCO4)cc(OC)c1OC | 0.06 µM
